According to ChEMBL document CHEMBL5104206, “Oleic amide derivatives as small molecule stimulators of the human proteasome's core particle” (RSC Med Chem, 2022):
The source made the active and inactive calls. No cut-off for these calls is given here.

Tests used:
[1] = biological target: T1, 20S proteasome (Homo sapiens) (UniProt P49721+P20618+P28074+P28062+P28065+P28072+P25786+P25787+P25788+P25789+P28066+P60900+O14818+Q8TAA3+P40306+A5LHX3+P49720+P28070+Q99436); assay: Stimulation of human 20S proteasome assessed as increase in proteasome activity at 25 uM and measured upto 60 mins using FRET peptide as substrate by FRET assay relative to control; assay type: protein-complex assay; settings: filed as activator
Method in brief: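 Purified 20S CP (5 nM) with 20 µM FRET peptide reporter in Tris-HCl (50 mM, pH 7.63), 2% DMSO, 25 µL. Controls were reporter alone and basal enzyme with DMSO, in triplicate. Read at 37 °C, ex 335/em 493 nm, every 2 min for 60 min. Rate taken as slope of linear portion.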

HEK-293T = assay: Cytotoxicity against human HEK-293T cells assessed as reduction in cell viability at 6.25 to 25 uM incubated for 24 hrs by CellTiter Glo viability assay; assay type: toxicity, cell-based; settings: dose 6.25-25 µM
Method in brief: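 HEK-293T seeded at 5000 cells/well, attached overnight, medium refreshed. Compound in DMSO added in triplicate, 1% final DMSO, 24 h. Plate equilibrated to room temperature 30 min before CellTiter-Glo reagent, shaken 10 min, signal stabilized 10 min. Luminescence read.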

[2] = biological target: T1, 20S proteasome (Homo sapiens); assay: Activation of human 20S proteasome mediated degradation of alpha-synuclein assessed as amount of alpha-synuclein remaining at 25 uM and incubated for 2 hrs by Coomassie staining based SDS-PAGE analysis; assay type: protein-complex assay; settings: filed as activator
Method in brief: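 Human 20S CP (5 nM final) with α-Syn monomer (400 ng) in Tris-HCl (50 mM, pH 7.6), 2% DMSO, 18 µL total, 2 h at 37 °C, triplicate. Mixed on ice before incubation. Stopped in SDS loading buffer at 95 °C 5 min. Run on 4–15% SDS-PAGE, Coomassie stained, band intensity normalized to α-Syn without 20S CP.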

[3] = biological target: T2, Proteasome Macropain subunit MB1 (Homo sapiens) (UniProt P28074); assay: Stimulation of human 20S proteasome beta 5 subunit in human HEK-293T cells assessed as increase in proteasome activity at 6.25 to 25 uM preincubated for 2 hrs followed by Me4BodipyFL-Ahx3Leu3VS proteasome probe addition and measured after 1 hrs by SDS-PAGE analysis; assay type: cell-based; settings: filed as activator, dose 6.25-25 µM
T2 sequence (whole entry): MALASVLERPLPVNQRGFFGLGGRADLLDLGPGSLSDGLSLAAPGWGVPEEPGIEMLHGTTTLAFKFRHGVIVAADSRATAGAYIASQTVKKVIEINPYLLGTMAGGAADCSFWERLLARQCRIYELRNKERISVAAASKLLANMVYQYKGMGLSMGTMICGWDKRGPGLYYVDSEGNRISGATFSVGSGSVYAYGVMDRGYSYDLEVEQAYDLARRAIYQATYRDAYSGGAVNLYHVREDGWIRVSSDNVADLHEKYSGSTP
Method in brief: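 Treated 2 h in fresh medium, DMSO control 0.5%, then 1 µM Me4BodipyFL-Ahx3Leu3VS probe added. Cells lysed in M-PER with protease inhibitors. 50 µg protein run on 4–15% SDS-PAGE, in-gel fluorescence scanned at 488 nm. Band densities quantified, triplicate.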

CCCCCCCC/C=C\CCCCCCCC(=O)NCc1ccc(C(C)(C)C)cc1
Activity [1]: 106%

CCCCCCCC/C=C\CCCCCCCC(=O)NC1CCCC1
Activity [1]: 218%

CCCCC/C=C\C/C=C\C/C=C\C/C=C\CCCC(=O)Nc1ccc(O)cc1
Activity (HEK-293T): Toxic
Activity [2]: Active
Activity [1]: 219%
Activity ([3]; DDE = dose-dependent effect): Dde

CCCCCCCC/C=C\CCCCCCCC(=O)NCC(C)C
Activity [1]: 139%

CCCCCCCC/C=C\CCCCCCCC(=O)NC
Activity [1]: 132%

CCCCCCCC/C=C\CCCCCCCC(=O)NCCCC
Activity [1]: 138%

CCCCCCCC/C=C\CCCCCCCC(=O)Nc1ccc(C(C)=O)cc1
Activity (HEK-293T): Non-Toxic
Activity [2]: Active
Activity [1]: 241%
Activity [3]: Active

CCCCCCCC/C=C\CCCCCCCC(=O)NCc1ccccc1
Activity [1]: 208%

CCCCCCCC/C=C\CCCCCCCC(=O)NCc1ccc(C(F)(F)F)cc1
Activity [1]: 92%

CCCCCCCC/C=C\CCCCCCCC(=O)Nc1ccc(O)cc1
Activity [1]: 247%

CCCCCCCC/C=C\CCCCCCCC(=O)NCCCCC
Activity [1]: 124%

CCCCCCCC/C=C\CCCCCCCC(=O)Nc1ccc(C(C)(C)C)cc1
Activity [1]: 68%

CCCCCCCC/C=C\CCCCCCCC(=O)NCc1ccc(C)cc1
Activity [1]: 167%

CCCCCCCC/C=C\CCCCCCCC(=O)NCc1cccc(C)c1
Activity [1]: 183%

CCCCCCCC/C=C\CCCCCCCC(=O)Nc1ccc(Cl)cc1
Activity [1]: 144%

CCCCCCCC/C=C\CCCCCCCC(=O)NC1CCC1
Activity [1]: 202%

CCCCCCCC/C=C\CCCCCCCC(=O)NC1CCCCCC1
Activity [1]: 136%

CCCCCCCC/C=C\CCCCCCCC(=O)NC1CCCCC1
Activity [1]: 204%

CCCCCCCC/C=C\CCCCCCCC(=O)N[C@H](C)c1ccccc1
Activity [1]: 225%

CCCCCCCC/C=C\CCCCCCCC(=O)Nc1ccc(Oc2ccccc2)cc1
Activity [1]: 145%

CCCCCCCC/C=C\CCCCCCCC(=O)N[C@H]1CC[C@H](C)CC1
Activity [1]: 118%

CCCCCCCC/C=C\CCCCCCCC(=O)NCc1ccc(Cl)cc1
Activity [1]: 138%

CCCCCCCC/C=C\CCCCCCCC(=O)N[C@@H](C)c1ccccc1
Activity [1]: 195%

CCCCCCCC/C=C\CCCCCCCC(=O)NCc1ccc(OC)cc1
Activity [1]: 116%

CCCCCCCC/C=C\CCCCCCCC(=O)NCc1ccc(O)cc1
Activity (HEK-293T): Toxic
Activity [2]: Active
Activity [1]: 361%
Activity [3]: Active

CCCCCCCC/C=C\CCCCCCCC(=O)NCCC
Activity (HEK-293T): Toxic
Activity [2]: Active
Activity [1]: 154%
Activity [3]: Active

CCCCCCCC/C=C\CCCCCCCC(=O)NC1CCCCCCC1
Activity [1]: 148%

CCCCCCCC/C=C\CCCCCCCC(=O)Nc1ccccc1
Activity [1]: 159%

CCCCCCCC/C=C\CCCCCCCC(=O)NCc1ccccc1C
Activity [1]: 107%
